Reference: ChEMBL document CHEMBL2311293, “Discovery of agonists of cannabinoid receptor 1 with restricted central nervous system penetration aimed for treatment of gastroesophageal reflux disease” (J Med Chem, 2013)
Converted amounts (≈) assume the structure as drawn.

Columns and labels:
Cannabinoid receptor 1 [1] = molecular target: T1, Cannabinoid receptor 1 (Homo sapiens, UniProt P21554); experiment: Displacement of [3H]-CP55,940 from human CB1 receptor expressed in HEK293S cell membranes by scintillation counting analysis
T1 sequence (P21554 whole entry): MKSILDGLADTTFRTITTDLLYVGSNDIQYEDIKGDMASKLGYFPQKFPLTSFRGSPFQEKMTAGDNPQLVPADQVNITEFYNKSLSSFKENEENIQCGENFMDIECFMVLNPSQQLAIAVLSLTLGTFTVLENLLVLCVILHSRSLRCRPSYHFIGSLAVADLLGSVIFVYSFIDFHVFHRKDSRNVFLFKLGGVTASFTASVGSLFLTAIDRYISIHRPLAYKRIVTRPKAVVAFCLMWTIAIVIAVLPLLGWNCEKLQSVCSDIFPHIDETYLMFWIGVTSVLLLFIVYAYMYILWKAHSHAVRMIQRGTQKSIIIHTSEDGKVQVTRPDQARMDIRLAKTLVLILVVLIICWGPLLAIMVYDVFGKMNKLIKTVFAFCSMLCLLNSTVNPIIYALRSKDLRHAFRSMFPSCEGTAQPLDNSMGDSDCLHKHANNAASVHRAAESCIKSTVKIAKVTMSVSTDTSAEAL

Cannabinoid receptor 2 = Cannabinoid receptor 2 (Homo sapiens, UniProt P34972); experiment: Displacement of [3H]-CP55,940 from human CB2 receptor expressed in Sf9 cell membranes by scintillation counting analysis
Sequence of Cannabinoid receptor 2 (P34972 whole entry): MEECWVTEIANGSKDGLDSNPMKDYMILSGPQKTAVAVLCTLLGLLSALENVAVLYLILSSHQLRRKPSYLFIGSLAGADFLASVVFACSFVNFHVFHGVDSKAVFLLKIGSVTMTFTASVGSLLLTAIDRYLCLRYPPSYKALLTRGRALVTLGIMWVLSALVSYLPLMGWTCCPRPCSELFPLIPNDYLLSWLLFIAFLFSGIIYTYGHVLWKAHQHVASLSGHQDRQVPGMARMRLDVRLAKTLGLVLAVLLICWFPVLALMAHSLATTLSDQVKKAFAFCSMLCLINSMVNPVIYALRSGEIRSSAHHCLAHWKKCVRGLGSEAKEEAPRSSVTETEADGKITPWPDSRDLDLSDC
How it was run: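 Membranes from Sf9 cells expressing cloned hCB2 (baculovirus) in 50 mM Tris, 2.5 mM EDTA, 5 mM MgCl2, 0.5 mg/mL fatty-acid-free BSA, pH 7.4. 60 min at rt, GF/B filtration, scintillation counting. 10-point curves; IC50 mean of three independent experiments.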

[2] = Lipophilicity, log D of the compound; conditions: octanol/water
Cannabinoid receptor 1 [3] = molecular target: T1, Cannabinoid receptor 1; experiment: Agonist activity at human CB1 receptor expressed in HEK293S cell membranes after 1 hr by GTPgamma[35S] binding assay relative to WIN 55,212-2
How it was run: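 HEK293S membranes with cloned human CB1 (5 µg protein/well) in Hepes buffer pH 7.4, 100 mM NaCl, 5 mM MgCl2, 1 mM EDTA, 0.1% BSA, 15 µM GDP final. GTPγ[35S] added to start, 1 h at rt, filtered, counted. Basal from 8 wells; maximum from 8 wells with 10 µM reference agonist. Emax expressed as % of that reference. 10-point curves; mean of three experiments.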

Cannabinoid receptor 1 [4] = molecular target: T1, Cannabinoid receptor 1; experiment: Agonist activity at human CB1 receptor expressed in HEK293S cell membranes after 1 hr by GTPgamma[35S] binding assay
[5] = Ratio of unbound fraction in brain to plasma in Sprague-Dawley rat; format: ADME, cell-free
How it was run: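 Steady-state total brain/plasma ratio in Sprague-Dawley rats after 4 h constant-rate i.v. infusion, corrected by unbound fraction in brain (rat brain slices) and in plasma (equilibrium dialysis).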

Caco-2 = experiment: (§1) Apparent permeability from apical to basolateral side in human Caco2 cells at pH 7.4; format: ADME, cell-based; conditions: Caco-2, pH 7.4
How it was run: (§2)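 Caco-2 monolayers at pH 7.4, apparent permeability measured for apical-to-basolateral transport.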

[6] = Ratio of drug level in brain to plasma in Sprague-Dawley rat; format: ADME, cell-free; conditions: for Kp: Sprague-Dawley, brain and plasma, read-out: BPR
How it was run: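 Total brain-to-plasma ratio from in vivo Sprague-Dawley rat samples, compound given as 4 h constant-rate i.v. infusion to steady state.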

Cytochrome P450 3A4 = Cytochrome P450 3A4 (Homo sapiens, UniProt P08684); experiment: Inhibition of human recombinant CYP3A4 expressed in Escherichia coli cells; format: ADME
Sequence of Cytochrome P450 3A4 (P08684 whole entry): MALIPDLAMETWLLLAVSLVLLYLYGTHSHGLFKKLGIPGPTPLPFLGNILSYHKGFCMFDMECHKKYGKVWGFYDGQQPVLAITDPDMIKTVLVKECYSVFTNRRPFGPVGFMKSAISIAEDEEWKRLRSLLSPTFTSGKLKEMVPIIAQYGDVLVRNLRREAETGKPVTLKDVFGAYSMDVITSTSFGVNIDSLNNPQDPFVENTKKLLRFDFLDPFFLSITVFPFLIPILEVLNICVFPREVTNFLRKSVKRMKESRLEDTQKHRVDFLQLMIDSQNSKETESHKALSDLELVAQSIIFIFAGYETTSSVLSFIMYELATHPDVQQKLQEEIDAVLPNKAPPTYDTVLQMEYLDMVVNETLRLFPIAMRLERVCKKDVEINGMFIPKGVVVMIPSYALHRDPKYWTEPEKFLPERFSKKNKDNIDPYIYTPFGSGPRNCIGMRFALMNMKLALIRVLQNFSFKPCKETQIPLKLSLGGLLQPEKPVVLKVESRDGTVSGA

[7] = molecular target: Voltage-gated inwardly rectifying potassium channel KCNH2 (Homo sapiens, UniProt Q12809); experiment: Inhibition of human ERG expressed in CHO cells by patch clamp assay; format: cell-based
Sequence of Voltage-gated inwardly rectifying potassium channel KCNH2 (Q12809 whole entry): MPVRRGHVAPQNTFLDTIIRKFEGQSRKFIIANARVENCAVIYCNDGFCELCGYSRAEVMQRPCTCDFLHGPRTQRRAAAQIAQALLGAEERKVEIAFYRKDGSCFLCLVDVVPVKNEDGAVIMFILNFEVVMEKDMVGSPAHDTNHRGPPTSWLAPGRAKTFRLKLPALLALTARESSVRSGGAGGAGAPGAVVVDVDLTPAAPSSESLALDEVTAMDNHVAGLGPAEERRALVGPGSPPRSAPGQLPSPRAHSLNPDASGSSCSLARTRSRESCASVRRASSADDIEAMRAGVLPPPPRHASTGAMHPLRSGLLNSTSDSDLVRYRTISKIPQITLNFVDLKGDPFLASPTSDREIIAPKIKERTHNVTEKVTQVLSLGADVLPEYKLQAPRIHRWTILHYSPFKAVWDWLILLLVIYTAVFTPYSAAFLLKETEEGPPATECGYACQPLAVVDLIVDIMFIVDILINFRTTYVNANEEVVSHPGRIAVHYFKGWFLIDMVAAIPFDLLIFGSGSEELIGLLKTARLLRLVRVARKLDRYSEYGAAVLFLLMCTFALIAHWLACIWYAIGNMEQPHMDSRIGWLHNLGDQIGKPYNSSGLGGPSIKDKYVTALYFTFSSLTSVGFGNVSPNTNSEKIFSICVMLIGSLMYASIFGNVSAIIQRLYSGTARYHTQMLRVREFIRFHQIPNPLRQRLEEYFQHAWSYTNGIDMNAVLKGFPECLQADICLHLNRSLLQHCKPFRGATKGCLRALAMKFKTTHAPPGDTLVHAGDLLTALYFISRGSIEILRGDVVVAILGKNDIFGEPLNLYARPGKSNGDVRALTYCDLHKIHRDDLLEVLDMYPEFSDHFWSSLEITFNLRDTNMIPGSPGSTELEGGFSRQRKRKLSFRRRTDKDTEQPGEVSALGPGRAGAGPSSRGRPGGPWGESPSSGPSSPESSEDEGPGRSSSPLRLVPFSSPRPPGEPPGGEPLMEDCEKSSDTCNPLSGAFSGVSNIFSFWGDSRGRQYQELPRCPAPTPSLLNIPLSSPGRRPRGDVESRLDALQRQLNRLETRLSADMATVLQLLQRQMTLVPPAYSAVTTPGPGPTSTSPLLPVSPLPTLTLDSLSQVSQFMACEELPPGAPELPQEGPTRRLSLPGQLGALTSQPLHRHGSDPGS
How it was run: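 Patch clamp (IonWorks) in CHO cells expressing hERG.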

Cytochrome P450 2C9 = Cytochrome P450 2C9 (Homo sapiens, UniProt P11712); experiment: Inhibition of human recombinant CYP2C9 expressed in Escherichia coli cells; format: ADME
Sequence of Cytochrome P450 2C9 (P11712 whole entry): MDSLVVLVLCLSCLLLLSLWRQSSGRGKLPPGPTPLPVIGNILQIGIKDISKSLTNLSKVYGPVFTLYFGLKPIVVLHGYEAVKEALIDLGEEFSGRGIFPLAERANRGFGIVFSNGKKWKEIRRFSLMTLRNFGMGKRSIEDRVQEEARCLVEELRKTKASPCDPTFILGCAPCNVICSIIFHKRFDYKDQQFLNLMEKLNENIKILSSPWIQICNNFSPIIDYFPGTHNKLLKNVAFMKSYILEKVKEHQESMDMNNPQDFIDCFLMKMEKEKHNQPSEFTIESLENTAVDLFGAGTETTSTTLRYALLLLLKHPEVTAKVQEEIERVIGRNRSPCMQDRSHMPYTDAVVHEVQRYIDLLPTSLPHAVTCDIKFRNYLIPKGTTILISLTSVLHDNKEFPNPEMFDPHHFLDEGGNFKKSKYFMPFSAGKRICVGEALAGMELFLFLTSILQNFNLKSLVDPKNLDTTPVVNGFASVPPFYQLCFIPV

[8] = Solubility of the compound in Hank's balanced saline solution at pH 7.4 after 24 hrs by HPLC analysis; format: physicochemical
How it was run: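 Compound in DMSO added to Hanks balanced saline solution pH 7.4, shaken 24 h.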

[9] = Clearance in Sprague-Dawley rat at 2 umol/kg, iv; format: ADME, organism-based; conditions: in vivo
How it was run: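 Sprague-Dawley rats given 2 µmol/kg i.v.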

[10] = Oral bioavailability in Sprague-Dawley rat at 10 umol/kg; format: ADME, organism-based; conditions: in vivo
How it was run: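 Sprague-Dawley rats given 10 µmol/kg p.o., with i.v. reference dose of 2 µmol/kg.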

[11] = as §1; format: ADME, cell-based; conditions: Caco-2, pH 7.4; how it was run: as §2

## O=C(NCC1CCC1)c1ncccc1NC(=O)c1cccc2cccnc12
Cannabinoid receptor 1 [1]
  IC50: 0.32 µM
Cannabinoid receptor 2
  IC50: 0.36 µM
[2]
  logD: 5.5

## O=C(NCC1CCC1)c1ncccc1NC(=O)c1ccc(Cn2ccnc2)c2ccccc12
Cannabinoid receptor 1 [3]
  Emax: 100%
Cannabinoid receptor 1 [4]
  EC50: 0.04 µM
Cannabinoid receptor 2
  IC50: 0.33 µM

## COCc1ccc(C(=O)Nc2cccnc2C(=O)NCC2CCC2)c2ccccc12
Cannabinoid receptor 1 [3]
  Emax: 110%
Cannabinoid receptor 1 [4]
  EC50: 0.0059 µM
Cannabinoid receptor 2
  IC50: 0.019 µM

## C[S+]([O-])Cc1ccc(C(=O)Nc2nccnc2C(=O)NCC2CCC2)c2ccccc12 (single isomer, unassigned)
Cannabinoid receptor 1 [1]
  IC50: 0.037 µM
[5]
  BPR: 0.011
Cannabinoid receptor 1 [4]
  EC50: 0.032 µM
Caco-2
  Papp: 9 ×10⁻⁶ cm/s
[2]
  logD: 2.7
[6]
  Kp: 0.02

## C[S+]([O-])Cc1ccc(C(=O)Nc2nccnc2C(=O)NCC2CCC2)c2ccccc12 (stereo in doubt; 18f)
Cannabinoid receptor 1 [1]
  IC50: 0.047 µM
[5]
  BPR: 0.03
Cytochrome P450 3A4
  IC50: > 20 µM
Cannabinoid receptor 1 [4]
  EC50: 0.12 µM
Caco-2
  Papp: 20 ×10⁻⁶ cm/s
[7]
  IC50: 17 µM
Cannabinoid receptor 2
  IC50: 0.3 µM
Cytochrome P450 2C9
  IC50: > 20 µM
[8]
  solubility at 24 h: 87 µM (≈ 38 µg/mL)
[9]
  clearance: 26 mL/min/kg
[10]
  bioavailability: 52%
[6]; brain
  BPR: 0.022

## COc1ccc(NC(=O)c2ccc(Cn3ccnn3)c3ccccc23)c(C(=O)NCC2CCC2)n1
Cannabinoid receptor 1 [1]
  IC50: 0.00097 µM
Cannabinoid receptor 1 [3]
  Emax: 54%
[5]
  BPR: 0.093
Cannabinoid receptor 1 [4]
  EC50: 0.0013 µM
[11]
  Papp A→B: 0.96 ×10⁻⁶ cm/s
[2]
  logD: 5.7
[6]
  Kp: 0.31

## O=C(NCC1CCC1)c1ncccc1NC(=O)c1cccc2ccccc12
Cannabinoid receptor 1 [1]
  IC50: 0.0061 µM
Cannabinoid receptor 1 [3]
  Emax: 110%
Cannabinoid receptor 1 [4]
  EC50: 0.023 µM
Cannabinoid receptor 2
  IC50: 0.026 µM

## O=C(NCC1CCOCC1)c1ncccc1NC(=O)c1ccc(C(=O)O)c2ccccc12
Cannabinoid receptor 1 [1]
  IC50: > 10000 µM
Cannabinoid receptor 2
  IC50: > 10 µM

## C[S+]([O-])Cc1ccc(C(=O)Nc2cccnc2C(=O)NCC2CCC2)c2ccccc12 (configuration not stated)
Cannabinoid receptor 1 [1]
  IC50: 7 µM
Cannabinoid receptor 1 [3]
  Emax: 110%
Cannabinoid receptor 1 [4]
  EC50: 0.0059 µM
[2]
  logD: 4.6

## CS(=O)(=O)Cc1ccc(C(=O)Nc2cccnc2C(=O)NCC2CCC2)c2ccccc12
Cannabinoid receptor 1 [1]
  IC50: 240 µM
Cannabinoid receptor 1 [3]
  Emax: 77%
Cannabinoid receptor 1 [4]
  EC50: 0.26 µM

## O=C(NCC1CCCCC1)c1ccncc1NC(=O)c1cccc2ccccc12
Cannabinoid receptor 1 [1]
  IC50: 3.6 µM
Cannabinoid receptor 2
  IC50: > 8.9 µM
[2]
  logD: 5.5

## O=C(NCC1CCCCC1)c1cnccc1NC(=O)c1cccc2ccccc12
Cannabinoid receptor 1 [1]
  IC50: 1.4 µM
Cannabinoid receptor 2
  IC50: 9 µM
[2]
  logD: 6.1

## O=C(NCC1CCC1)c1ncccc1NC(=O)c1ccc(Cn2ccnn2)c2ccccc12
Cannabinoid receptor 1 [1]
  IC50: 0.71 µM
Cannabinoid receptor 1 [3]
  Emax: 110%
Cannabinoid receptor 1 [4]
  EC50: 0.0014 µM
Cannabinoid receptor 2
  IC50: 0.065 µM
[2]
  logD: 5.3

## O=C(NCC1CCOCC1)c1ncccc1NC(=O)c1cccc2nccnc12
Cannabinoid receptor 1 [1]
  IC50: > 9.9 µM
Cannabinoid receptor 2
  IC50: > 10 µM
[2]
  logD: 2.5

## C[S@+]([O-])Cc1ccc(C(=O)Nc2cccnc2C(=O)NCC2CCOCC2)c2ccccc12
Cannabinoid receptor 1 [1]
  IC50: 0.6 µM
[11]
  Papp A→B: 0.61 ×10⁻⁶ cm/s
[2]
  logD: 2.9

## O=C(NCC1CCC1)c1ncccc1NC(=O)c1cccc2cnccc12
Cannabinoid receptor 1 [1]
  IC50: 0.22 µM
Cannabinoid receptor 2
  IC50: 0.038 µM
[2]
  logD: 5.1

## COc1ccc(NC(=O)c2ccnc3ccccc23)c(C(=O)NCC2CCC2)n1
Cannabinoid receptor 1 [1]
  IC50: 15 µM
Cannabinoid receptor 1 [3]
  Emax: 51%
Cannabinoid receptor 1 [4]
  EC50: 0.016 µM
Cannabinoid receptor 2
  IC50: 0.1 µM
[2]
  logD: 5.9
